# Measured values taken from ChEMBL document CHEMBL3813689, “Discovery of Potent Benzofuran-Derived Diapophytoene Desaturase (CrtN) Inhibitors with Enhanced Oral Bioavailability for the Treatment of Methicillin-Resistant Staphylococcus aureus (MRSA) Infections” (J Med Chem, 2016).
# Active and inactive are the calls of the source. No cut-off for these calls is given here.
# How the values were obtained:
# [1] = Cytotoxicity against HMEC1 measure after 72 hrs by SRB assay; conditions: Homo sapiens, HMEC-1, 72 h
# [2] = Cytotoxicity against human WI38 cells measure after 72 hrs by SRB assay; assay type: cell-based; conditions: WI-38, 72 h
# Staphylococcus aureus [3] = assay: Sensitization of methicillin-resistant Staphylococcus aureus USA300 LAC to H2O2 assessed as bacterial survival at 1 uM measured after 24 hrs (reference value: 14.2%); assay type: functional
# [4] = Aqueous solubility of the compound by HPLC method; assay type: physicochemical
# How it was run: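 Calibration with standards at 50, 100, 200, 400 and 800 µg/mL in methanol (peak area vs concentration). 10 mg solid stirred in 1 mL pure water for 24 h, more added if still clear; syringe-filtered, 10 µL injected; solubility read from calibration curve.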
# Staphylococcus aureus [5] = assay: Inhibition of staphyloxanthin pigment formation in methicillin-resistant Staphylococcus aureus Mu50 after 48 hrs by spectrophotometric method; assay type: functional, organism-based; conditions: Mu50, 48 h
# How it was run: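 MRSA grown in 4 mL TSB with 40 µL compound (2-fold serial dilutions from 20 mM DMSO stock) at 37 °C for 48 h, triplicate. Cells washed twice in PBS, pigment extracted with methanol, OD450 measured; IC50 from dose-response fit.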
# Staphylococcus aureus [6] = assay: Suppression in growth of Staphylococcus aureus Newman at 0.2 mM measured after overnight incubation by spectrophotometric method; assay type: organism-based; conditions: in vitro, 200 µM
# How it was run: (§1)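 Compound from 20 mM DMSO stock diluted in TSB to final 0.2 or 0.05 mM; DMSO growth controls; paraffin overlay. Overnight cultures inoculated to final OD600 ≈ 0.05; incubated at 37 °C overnight with OD600 read every 30 min.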
# Staphylococcus aureus [7] = assay: Suppression in growth of methicillin-resistant Staphylococcus aureus Mu50 at 0.05 mM measured after overnight incubation by spectrophotometric method; assay type: organism-based; conditions: 50 µM; how it was run: as §1
# Staphylococcus aureus [8] = assay: Suppression in survival of methicillin-resistant Staphylococcus aureus USA400 MW2 at 0.05 mM measured after overnight incubation by spectrophotometric method; assay type: ADME, organism-based; conditions: 50 µM; how it was run: as §1
# Staphylococcus aureus [9] = assay: Suppression in survival of methicillin-resistant Staphylococcus aureus Mu50 at 0.05 mM measured after overnight incubation by spectrophotometric method; assay type: ADME, organism-based; conditions: 50 µM; how it was run: as §1
# Staphylococcus aureus [10] = assay: Sensitization of methicillin-resistant Staphylococcus aureus USA400 MW2 to immune clearance in human whole blood assessed as reduction in bacterial survival at 1 uM measured after 24 hrs relative to control; assay type: functional
# How it was run: (§2)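 Overnight cultures spun down and resuspended in sterile PBS at 1 × 10^7 CFU/mL. 40 µL mixed with 360 µL fresh whole blood from a healthy human volunteer, giving 1 × 10^6 CFU/mL. Incubated 6 h at 37 °C. Surviving CFU counted by plating dilutions on TSA.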
# Staphylococcus aureus [11] = assay: Sensitization of methicillin-resistant Staphylococcus aureus Mu50 to immune clearance in human whole blood assessed as reduction in bacterial survival at 1 uM measured after 24 hrs relative to control; assay type: functional; how it was run: as §2
# Staphylococcus aureus [12] = assay: Sensitization of methicillin-resistant Staphylococcus aureus USA400 MW2 to H2O2 assessed as reduction in bacterial survival at 1 uM measured after 24 hrs relative to control; assay type: functional
# How it was run: (§3)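 Strains grown 24 h in TSB with or without inhibitor, washed twice in PBS, then diluted to 4 × 10^6 CFU per 250 µL reaction. H2O2 added to a final 1.5%. Tubes sealed and held 30 min at 37 °C. Reaction stopped with 1000 U/mL catalase. Survivors counted as CFU by serial dilution on TSA plates and compared with untreated (mock) bacteria.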
# Staphylococcus aureus [13] = assay: Sensitization of methicillin-resistant Staphylococcus aureus USA300 LAC to H2O2 assessed as reduction in bacterial survival at 1 uM measured after 24 hrs relative to control; assay type: functional; how it was run: as §3
# Staphylococcus aureus [14] = assay: Antibacterial activity against Staphylococcus aureus Newman infected Balb/c mouse assessed as reduction of bacterial survival in heart at 5.2 mg, ip bid administered for 4.5 days followed by bacterial infection measured after 5 days; assay type: functional
# How it was run: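 Female BALB/c mice, 6–8 weeks, dosed ip with compound in sterile water once and every 12 h for 108 h; water vehicle controls. Challenged 12 h after first dose with 1 × 10^7 CFU Newman by retro-orbital injection. Kidneys and hearts homogenised in PBS/0.1% Triton X-100 and plated on TSA for CFU. n = 13 mice; two-tailed Mann-Whitney.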
# Staphylococcus aureus [15] = assay: Antibacterial activity against Staphylococcus aureus USA400 MW2 infected Balb/c mouse assessed as reduction of bacterial survival in liver at 1.3 mg, ip bid administered for 4.5 days followed by bacterial infection measured after 5 days; assay type: functional
# How it was run: (§4)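 Female BALB/c mice, 6–8 weeks. Compound in sterile water ip once and every 12 h for 108 h, total 50 or 200 mg/kg; water controls. Infected 12 h after first dose with 4 × 10^7 CFU USA400 MW2 (100 µL). Killed 5 days post infection; liver or kidney CFU counted on TSA after homogenising in PBS/0.1% Triton X-100. n = 13; two-tailed Mann-Whitney.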
# Staphylococcus aureus [16] = assay: Antibacterial activity against Staphylococcus aureus USA400 MW2 infected Balb/c mouse assessed as reduction of bacterial survival in kidney at 1.3 mg, ip bid administered for 4.5 days followed by bacterial infection measured after 5 days; assay type: functional, organism-based; how it was run: as §4
# Staphylococcus aureus [17] = assay: Antibacterial activity against Staphylococcus aureus Mu50 infected Balb/c mouse assessed as reduction of bacterial survival in kidney at 1.3 mg, ip bid administered for 4.5 days followed by bacterial infection measured after 5 days; assay type: functional
# [18] = Volume of distribution at steady state in Sprague-Dawley rat at 5 mg/kg, iv administered as single dose; assay type: ADME, organism-based; conditions: in vivo, read-out: Vdss
# How it was run: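 Male SD rats, 3 per group, single iv 5 mg/kg or oral 10 mg/kg. Blood sampled 0.083 (iv only), 0.25, 0.5, 1, 2, 4, 6, 8, 24 h postdose; plasma separated at 4 °C, stored −80 °C, analysed within 1 week. Parameters from plasma concentration-time data; F from dose-normalized AUC, oral vs iv.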
# [19] = target: T1, 4,4'-diapophytoene desaturase (4,4'-diaponeurosporene-forming) (Staphylococcus aureus (strain Newman)) (UniProt O07855); conditions: Staphylococcus aureus subsp. aureus str. Newman; 1 uM
# T1 sequence (whole entry): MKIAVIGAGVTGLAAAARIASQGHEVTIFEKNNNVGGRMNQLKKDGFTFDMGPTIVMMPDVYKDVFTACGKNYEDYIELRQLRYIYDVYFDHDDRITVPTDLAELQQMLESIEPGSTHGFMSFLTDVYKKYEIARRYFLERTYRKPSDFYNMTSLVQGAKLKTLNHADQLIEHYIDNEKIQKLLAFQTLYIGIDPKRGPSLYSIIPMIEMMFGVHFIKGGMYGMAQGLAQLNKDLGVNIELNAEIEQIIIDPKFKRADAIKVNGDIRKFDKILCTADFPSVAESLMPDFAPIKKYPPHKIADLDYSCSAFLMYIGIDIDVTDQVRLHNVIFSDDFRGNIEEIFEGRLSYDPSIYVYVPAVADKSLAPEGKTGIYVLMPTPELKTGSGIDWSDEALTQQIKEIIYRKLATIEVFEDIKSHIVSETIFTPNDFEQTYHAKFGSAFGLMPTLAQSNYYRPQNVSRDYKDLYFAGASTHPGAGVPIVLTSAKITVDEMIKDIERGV
compound,measurement,setting,value
CN(C/C=C/c1ccc(C(F)(F)F)cc1)Cc1cccc2ccoc12.Cl,IC50,[1],67.1 µM
same,IC50,[2],47.9 µM
same,survival at 1 µM,Staphylococcus aureus [3],0.7%
same,solubility,[4],10000 µg/mL
same,IC50,Staphylococcus aureus [5],0.38 nM
same,Activity,Staphylococcus aureus [6],Non-toxic
same,Activity,Staphylococcus aureus [7],Non-toxic
same,Activity,Staphylococcus aureus [8],Non-toxic
same,Activity,Staphylococcus aureus [9],Non-toxic
same,fold change (FC),Staphylococcus aureus [10],8
same,fold change (FC),Staphylococcus aureus [11],5
same,fold change (FC),Staphylococcus aureus [12],20
same,fold change (FC),Staphylococcus aureus [13],20
same,Activity,Staphylococcus aureus [14],1.01 deltalog10CFU
same,Activity,Staphylococcus aureus [15],0.71 deltalog10CFU
same,Activity,Staphylococcus aureus [16],Active
same,Activity,Staphylococcus aureus [17],0.68 deltalog10CFU
same,Vd,[18],10.7 L/kg
same,inhibition,[19],Active
